Measles CPE = protection of cells from measles virus; Measles virus-infected cells, CPE protection, absorbance; AID 841; 140,000 compounds, 1.5% hits; protection (pct of control), % at 4 µM; in the data active = protection mostly above about 24%, no sharp cut-off; inactive = mostly below about 26%
Yeast life ext = extends the lifespan of yeast; S. cerevisiae growth with nicotinamide, OD615; deaD strain in restrictive glucose medium; inhibition of the nicotinamide effect, % at 10 µM; 130,000 compounds, 0.68% hits; AID 775;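 active = inhibition above a set limit, placed 3 SD over the median of all compounds, cut at about 26% in these data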;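 also: 0% = nicotinamide-treated wells and 100% = cells grown without nicotinamide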
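Assay system: engineered S. cerevisiae DeaD replicative-lifespan strain, galactose-grown log-phase cells; medium: restrictive CSMM-D dextrose medium; also added: nicotinamide, 1.5 mM, co-present with compound; schedule: 48 h compound exposure at 30 °C, humidified; detection: absorbance at 615 nm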
sEH activator = activators of human soluble epoxide hydrolase. P34913. purified human sEH enzymatic activity, activator screen. activation, % at 2 µM. 91,000 compounds, 0.04% hits. AID 717; in the data active = activation above about 37%
Target sequence (P34913 whole entry, looked up): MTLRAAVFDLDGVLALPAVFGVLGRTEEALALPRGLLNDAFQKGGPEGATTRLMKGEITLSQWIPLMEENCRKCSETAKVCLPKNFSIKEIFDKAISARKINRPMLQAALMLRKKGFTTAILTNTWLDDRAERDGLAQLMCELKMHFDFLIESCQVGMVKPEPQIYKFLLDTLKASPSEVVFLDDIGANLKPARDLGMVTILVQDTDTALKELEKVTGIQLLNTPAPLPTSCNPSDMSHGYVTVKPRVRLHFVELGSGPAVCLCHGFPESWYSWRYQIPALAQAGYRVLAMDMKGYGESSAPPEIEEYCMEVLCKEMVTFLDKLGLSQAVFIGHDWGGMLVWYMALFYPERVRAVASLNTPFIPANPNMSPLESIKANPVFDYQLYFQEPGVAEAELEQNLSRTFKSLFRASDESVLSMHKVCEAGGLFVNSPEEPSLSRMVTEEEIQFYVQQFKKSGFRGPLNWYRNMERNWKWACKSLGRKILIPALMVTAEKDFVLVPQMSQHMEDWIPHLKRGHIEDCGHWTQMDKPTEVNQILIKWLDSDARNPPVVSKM
sEH inhibitor = soluble epoxide hydrolase (human) inhibition; P34913; recombinant human sEH enzymatic activity assay; inhibition, % at 2 µM; 91,000 compounds, 0.34% hits; in the data active = inhibition above about 80%
SDO1 yeast rescue = compounds rescuing growth of sdo1-depleted yeast, bone marrow failure model; S. cerevisiae sdo1-depleted JHY4D growth rescue, OD600 30 h; stronger effect = higher value; pdr5 snq2 efflux-pump mutant strain; 140,000 compounds, 0.21% hits; z-score at 10 µM;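 active = z-score above 3 at both the 24 hr and the 30 hr optical density reads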;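 also: z-score against mean and SD of all compound wells on the same plate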
BB579 growth dn = reduces growth of yeast BB579 in restrictive medium; 140,000 compounds, 0.51% hits; S. cerevisiae BB579 growth, OD615, 48 h; AID 804; inhibition, % at 10 µM;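 active = inhibition above a set limit, 3 SD over the mean compound inhibition, cut at about 44% in these data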
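test system = yeast BB579 (DeaD) | buffer or medium = restrictive CSMM-D medium | doses = single compound dose of 10 µM, 0.25% DMSO final | times = 4 h preincubation and 48 h exposure at 30 °C | technique = culture absorbance at 615 nm | benchmarks = amphotericin B 10 µg/mL, positive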
* marks the source's active call; other numbers are inactive results; . = no result given; [ ] = dose if it differs, or a comment. This is a sample that favours compounds with a hit; in the whole collection about 3% have one here.

SMILES	Measles CPE	Yeast life ext	sEH activator	sEH inhibitor	SDO1 yeast rescue	BB579 growth dn
CC(C)Oc1ccc2ccccc2c1C=O	24*	-12	-1	3	-0.93	-1
CCc1nnc(NC(=O)CSc2nc3c(cc2C#N)CCC3)s1	11	2	0	-5	-0.67	-28
O=C(Cn1nnc(-c2ccccc2F)n1)Nc1ccc(S(=O)(=O)NC2CCCC2)cc1	35*	-10	-55	54	1.8	4
CS(=O)(=O)N(Cc1ccc(C(=O)NCCSCc2ccco2)cc1)c1ccccc1	3	22	-81	81*	-0.49	-67
CC1=C(C#N)C(c2ccccc2)C2=C(N1)c1ccccc1C2=O (stereo not drawn)	7	-5	.	.	-0.9	-25
Cc1ccccc1-n1nnnc1Sc1nnnn1-c1ccccc1	19	39*	-7	6	-1.9	-6
CCCCOc1ccc(Cc2n[nH]c(=S)n2N)cc1	40*	2	.	.	-0.66	-9
CSC1=C(C#N)C(c2ccccc2Cl)C2=C(N1)c1ccccc1C2=O (stereo not drawn)	10	28*	8	-8	-0.55	-21
C[C@@H]1NC(=O)c2cc([N+](=O)[O-])cc(I)c2OCC[C@@H](C(=O)NC(CC(=O)O)C(N)=O)NC(=O)[C@H](CC(N)=O)NC1=O (stereo partly drawn)	3	9	.	.	0.77	-27
OC(COCc1cccs1)CN1CCN(c2ccccc2Cl)CC1 (stereo not drawn)	20	6	.	.	0.53	-41
CCn1c(=O)c(C(=O)NNS(=O)(=O)c2ccc(C)cc2)c(O)c2ccccc21	31	32*	.	.	-1.2	-15
O=[N+]([O-])c1ccc(N/N=C/c2c[nH]c3ccccc23)cc1	5	-2	-5	9	-1.9	-45
COc1ccccc1C1CN(c2ccc(F)cc2F)N=C1c1cccs1 (stereo not drawn)	17	-16	38*	-35	-0.55	-79
CC(=O)N1CCN(CCN=CC2=C(O)CC(c3cccs3)CC2=O)CC1 (stereo not drawn)	15	36*	-5	4	0.09	-15
O=c1[nH]c2ccc(Br)cc2c(-c2ccccc2)c1N1CCOCC1	56*	-3	8	-8	-1.2	-26
CCN(CC)c1nc(C)nc2c1cnn2CCc1ccccc1	33	-13	13	-10	-0.23	-9
N#Cc1c(NC(=O)c2ccccc2Cl)n(Cc2ccccc2)c2nc3ccccc3nc12	47*	2	.	.	-2.3	-41
N#CC(C#N)C(c1ccsc1)c1c(-c2ccccc2)[nH][nH]c1=O (stereo not drawn)	3	40*	-3	2	-0.25	-62
O=C(O)c1cc(-c2cccc(Cl)c2)nc2nc(N3CCCCC3)sc12	25	1	.	.	1	8
CCOc1ccc(OCC)c(NC(=O)C2CCCN(S(=O)(=O)c3cnc[nH]3)C2)c1 (stereo not drawn)	6	-8	.	.	0.93	8
C/C(=N\OCC(=O)NC12CC3CC(CC(C3)C1)C2)c1cc2ccccc2o1	19*	3	.	.	-1.7	-9
Cn1c(CNc2ccc(Cl)cc2)nnc1SCc1ccccc1	2	-1	7	-7	-2.6	-27
CC(NC(=O)Cn1nnc(-c2ccncc2)n1)c1ccccc1 (stereo not drawn)	1	.	-6	10	0.81	-18
O=C(COc1ccc2ccccc2c1)NNC(=O)Cc1ccccc1	15	-1	.	.	0.53	-30
Cc1nc2ncnn2c(C)c1CCC(=O)N1CCc2ccccc21	40*	7	.	.	-0.63	-22
SMILES	Measles CPE	Yeast life ext	sEH activator	sEH inhibitor	SDO1 yeast rescue	BB579 growth dn
O=S(=O)(/C=C/c1ccccc1)N1CCN(c2cccc(Cl)c2)CC1	9	-3	38*	-38	-1.2	-67
CCOc1ccc(NC(=O)Nc2ccc3c(c2)N(C)C(=O)CS3)cc1	41*	-5	.	.	-0.31	-40
CC(C)CCNC(=O)C1CCCN1C(=O)NC1CCCCC1 (stereo not drawn)	24	.	-18	18	0.44	-41
CCSc1nnc(NC(=O)CSc2nc(C)cc(C)n2)s1	14	36*	0	2	-0.02	-39
CC(C)(C)C(=O)Cn1c(=N)n(Cc2ccccc2Cl)c2ccccc21	10	4	7	-8	-2	-76
Cc1ccc(-c2csc(NC(=O)COC(=O)c3cccc(S(=O)(=O)N4CCOCC4)c3)n2)cc1	28*	-9	-8	5	-0.42	15
CCN(CC)C(=O)C(=O)N/N=C/c1ccc(Br)cc1	2	-13	-2	4	-0.33	-47
CCN1CCN(c2ncnc3c2cnn3-c2ccccc2)CC1	7	-2	-15	17	-0.14	-55
CCn1nnc(-c2ccccc2NC(=O)c2cnccn2)n1	.	.	-2	7	.	.
CSc1ncc(Cl)c(C(=O)Nc2sc3c(c2C(=O)NCc2ccco2)CCCC3)n1	13	-4	8	-8	-1	-28
Cc1nnc(-n2ncc(C#N)c2N)c2nn(-c3ccccc3F)c(C)c12	.	.	7	-7	.	.
Cc1ccc(Cn2c(Sc3ncccn3)nc3c2c(=O)[nH]c(=O)n3C)cc1	18	-12	.	.	0.8	-47
CCCCCCCC(=O)N/N=C(\C)c1cccnc1	8	.	-42	45	-0.58	-34
O=C(NCCN1CCOCC1)c1ccc2c(c1)N(Cc1ccccc1)C(=O)CS2	13	-10	-21	21	0.41	-61
Cc1ccc(-n2nnnc2SCC(=O)NCCC2=CCCCC2)c(C)c1	.	-3	-82	82*	-1.5	-78
O=C(Nc1ccc(OC(F)F)c(Cl)c1)Nc1ccc2c(c1)OCO2	41*	-13	-79	78	-1.4	-30
CCN(CC)c1ccc(/C=C2/C(=O)ON=C2C)cc1	13	40*	.	.	-0.52	-34
Cc1nn(C)c(C)c1CNC(=O)c1nn2c(c1Cl)NC(c1cccs1)CC2C(F)(F)F (stereo not drawn)	12	-10	1	-3	-0.18	-23
CCCCNC(=O)C1C2C=CC3(CN(Cc4ccc(C)cc4)C(=O)C13)O2 (stereo not drawn)	4	-6	.	.	1	-19
CC(=O)N(C(C)=O)c1c(C#N)c(C)n(-c2ccccc2)c1C(=O)c1ccccc1	6	32*	24	-25	-0.3	-52
CC(C)c1ccc(C2=C(O)c3ccccc3C(=O)C2=O)cc1	7	46*	.	.	-1	5
CCN(CC)c1cc(C)c2cc(NC(=O)c3ccc(Br)o3)ccc2n1	3	-15	-5	8	-0.12	-55
Cc1ccc(C(=O)N[C@H](C(=O)OCC(=O)NC2CCS(=O)(=O)C2)C(C)C)cc1 (stereo partly drawn)	9	0	.	.	0.48	-14
Cc1ccc(C)c2c1cc(C)c1nnc(SCC(=O)N3CCCc4ccccc43)n12	4	15	.	.	-0.9	-38
CC1CCN(c2nc(/C=C/c3ccccc3)nc3ccccc23)CC1	4	-12	.	.	-2.4	91*
CC(NC(=O)Nc1ccc(Cl)cc1)C(c1cccs1)N1CCOCC1 (stereo not drawn)	32	-7	-22	22	0.1	49*
CC(C)C(C)NC(=O)COc1ccc(-c2ccccc2)cc1 (stereo not drawn)	18	-7	7	-6	-0.09	-81
COc1ccc(-c2cnnn2-c2ccc(NC(=O)c3ccc(S(=O)(=O)N4CCCCC4)cc3)cc2)cc1	3	-5	.	.	1	-37

Bioassay records from PubChem BioAssay.
